# Data published in ChEMBL document CHEMBL4513216, “Probing the Open Global Health Chemical Diversity Library for Multistage-Active Starting Points for Next-Generation Antimalarials” (ACS Infect Dis, 2020).
# Assay: Toxicity liver stage against HepG2, at 10uM
# Format: cell-based
# Set-up: test concentration 10 uM, cell line HepG2-A16-CD81EGFP
# Settings: human, HepG2-A16-CD81EGFP cells; read-out: INHIBITION
# How it was run: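 Uninfected HepG2-A16-CD81EGFP cells, 3 × 10^3 per well, 1536-well, plated on prespotted compound at 10 μM final, parasite-free screening media added to match infected plates; puromycin 10 μM positive, DMSO 0.5% negative; run in parallel with 48 h PbLuc assay at 37 °C, 5% CO2; viability by CellTiter-Glo luminescence, normalized to controls.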
row,Compound,cytotoxicity at 10 µM [%]
1,CCS(=O)(=O)Nc1ccn(Cc2cccc(Cl)c2)n1,-4.49
2,Cn1nc(C2CCCN(Cc3cccs3)C2)c2nccnc21 (configuration not stated),4.2
3,Cc1ccc(CNCc2ccc(N3CCC(CO)CC3)nc2)c(C)c1,1.37
4,Cn1cnc(S(=O)(=O)NCCC(O)c2ccc3c(c2)OCO3)c1 (configuration not stated),-8.71
5,CC(C(=O)N1CCc2sccc2C1)N1CCC(S(N)(=O)=O)CC1 (configuration not stated),9.26
6,CC(=O)N(C)CCc1nc(-c2cc(C(N)=O)co2)cs1,-4.99
7,O=C(c1ccccn1)N1CCOC2(COCCN(Cc3cc[nH]n3)C2)C1 (configuration not stated),0.0227
8,O=C(N[C@H]1COC[C@@H]1N1CCCC1)c1csc(-c2cccs2)n1,9.71
9,CCCN1CC[C@@H]2[C@@H](CO[C@H]2CNC(=O)c2nccn2C)C1,-111
10,O=C(Nc1cccnc1)[C@H]1C[C@@H]2CCN(c3nncs3)C[C@H]2O1,-13.3
11,CCS(=O)(=O)CC(=O)NC(C)c1ccc(F)cc1F (configuration not stated),1.73
12,O=C(NCCn1ccnc1)N1CCN(c2nccs2)CC1,-3.68
13,COc1ccc(C2CCCN2Cc2nc3c(cnn3C)c(=O)[nH]2)cc1 (configuration not stated),-9.77
14,O=C1CC(c2cccnc2)c2c(c(C(=O)O)cn2-c2ccc(Cl)cc2)N1 (configuration not stated),-0.462
15,O=S(=O)(C1CC1)N1CCC2(COCc3cnc(NCC4CC4)nc32)C1 (configuration not stated),6.38
16,CS(=O)(=O)Nc1ccn(Cc2cccc(F)c2)n1,13.1
17,CC(C)n1[nH]c(=O)c2c1NC(=O)CC2c1ccc(C#N)cc1 (configuration not stated),3.92
18,COc1ccnc(N2CCN(C(=O)Cc3ccc(C)s3)CC2)n1,0.818
19,Cc1nc(N)cc(C2CN(C(=O)c3cscn3)CCO2)n1 (configuration not stated),7.03
20,Cc1nc(C(C)(C)NC(=O)Nc2ccc(C#N)cc2)no1,13
21,CN(Cc1cn2c(n1)CN(C(=O)c1cccn1C)CC2)Cc1ccco1,2.75
22,COc1ccc(C)cc1-n1cnnc1C1CCOCC1,11.2
23,CC(C)Cn1cc(NC(=O)c2cccc(N(C)C)c2)cn1,11.8

row,Compound,cytotoxicity at 10 µM [%]
1,COC(=O)c1ccn(CC(=O)Nc2nn(CC3CC3)c3ccccc23)n1,4.95
2,CCn1nc2c(cc1=O)CN(Cc1nc(-c3ccccn3)no1)CC2,-5.13
3,Cn1nc(C(=O)NCc2ccc(OC3CCCCC3)nc2)ccc1=O,21.3
4,CCc1ccc2nc(NCCOCCO)cc(C)c2c1,-2.78
5,CN(C)S(=O)(=O)NCC1CCN(Cc2ccccc2F)CC1,-0.768
6,Cn1nc(Cn2cccn2)c2c1CN(Cc1ccsc1)C2,-148
7,O=C(NCCn1ccnc1)c1cccc(F)c1,-10
8,COc1ccc(S(=O)(=O)NCC(c2cccn2C)N(C)C)cc1F (configuration not stated),-0.418
9,O=C(NCCO)c1coc(Cn2cnc3ccccc32)n1,-4.48
10,CO[C@@H]1CN(c2ccccc2)S(=O)(=O)[C@@]12CCNC2,-2.64
11,CCO[C@H]1CC[C@H]2[C@@H]1OCCN2C(=O)COc1ccccc1,-88.5
12,CSc1ccsc1C(=O)NS(=O)(=O)c1cnn(C)c1,-5.35
13,Cn1ccnc1CN1C[C@@H](CN2CCCCCC2)[C@@H](CO)C1,-2.63
14,CN1CC2(CCN(C(=O)c3ccc4c(=O)n(C)cnc4c3)C2)OC1=O (configuration not stated),2.41
15,CCc1noc(CN(CC)C(=O)C2CC(=O)N(Cc3ccncc3)C2)n1 (configuration not stated),18.2
16,CC(C)C1CN(C(=O)c2ccn(C)c(=O)c2)c2ccccc2N1 (configuration not stated),-6.01
17,COc1cccc(C(=O)NCc2ccccc2S(=O)(=O)N(C)CCO)c1,-4.73
18,CN1CCOC(CNC(=O)CCCOCCc2ccccc2)C1 (configuration not stated),-3.56
19,CCOc1ncccc1CNC(=O)c1c(C)oc(C)c1C,-3.75
20,Cc1noc([C@]23COC[C@H]2CN(S(C)(=O)=O)C3)n1,10.4
21,Cc1cccc(C(C(=O)NCc2nc(-c3cccnc3)no2)N(C)C)c1 (configuration not stated),6.45
22,O=C(O)c1cc(C=Cc2ccccc2)ncn1,5.17
23,CCC1CCCCCN1C(=O)c1ccc(N2CCC(O)CC2)cc1 (configuration not stated),-9.77

row,Compound,cytotoxicity at 10 µM [%]
1,O=C(NCC1CCOCC1)c1cc(-c2ccncc2)c2cnccc2n1,-0.762
2,CCOc1ccc(-c2nc(C(=O)NCC3CCOC3)cs2)cc1 (configuration not stated),-4.33
3,CCCN1CC2(CCN(C)CC2)CC1C(=O)NCCn1cc(C)cn1 (configuration not stated),-22.9
4,O=C(NCCCN1CCCC1)c1n[nH]c(=O)c2ccccc12,-6.62
5,CCOCCOC(C)C(=O)NCc1cn2cc(Cl)ccc2n1 (configuration not stated),8.82
6,Cn1cc(C2CCCN2CCCn2c(=O)oc3ccccc32)cn1 (configuration not stated),5.63
7,O=S(=O)(C1CC1)N1CCc2ncnc(-c3ccc(F)cc3)c2CC1,-66.5
8,CS(=O)(=O)NC[C@@H]1OC[C@H]2CN(C(=O)c3cnccn3)CC[C@H]21,2.98
9,CN(Cc1nccn1CC(F)(F)F)C(=O)c1cccc(N(C)C)c1,3.92
10,CN1CCC(CN(C)S(=O)(=O)CC2CCCCC2)CC1,0.304
11,Cc1ccccc1CCNC(=O)N1CCCC(c2nncn2C)C1 (configuration not stated),-29.8
12,Cc1nc(C)n(C2CCCN(C(=O)c3cc(C(N)=O)cs3)C2)n1 (configuration not stated),-6.86
13,Cc1ccc(CNC(=O)CN2CCCCC2Cn2cncn2)s1 (configuration not stated),1.8
14,CCN(Cc1ccncc1)c1cc(C2CCN2C(C)=O)nc(C)n1 (configuration not stated),5.25
15,COCCOc1ccc(NC(=O)C2CCCN(C(N)=O)C2)cn1 (configuration not stated),-8.9
16,N#Cc1cccnc1NCc1cccnc1N1CCCCC1,-48.3
17,c1cncc(CNCCc2cccs2)c1,-5.68
18,O=C(NC1CC1)c1cccc(Oc2ccc3nncn3n2)c1,-5.29
19,CS(=O)(=O)N1CCCC1CS(=O)(=O)c1ccccc1 (configuration not stated),1.01
20,O=C(Nc1cc(F)ccc1OCC1CCCO1)c1ccoc1 (configuration not stated),4.43
21,Cc1ncc2c(n1)CN(CC(=O)Nc1nccs1)CC2,-0.586
22,Cc1cc(CNC(=O)c2cn(CCC3CCCCN3)nn2)on1 (configuration not stated),-7.19
23,O=C(c1cc(F)cc(Cl)c1)N1C[C@H]2CC[C@@H](C1)N(Cc1ccccc1)C2,-128

row,Compound,cytotoxicity at 10 µM [%]
1,O=C(CNC(=O)C1CC1)NCC1CCCC1,2.12
2,CC(C)c1nc2c(n1C)CCN(CCc1ccccn1)C2,-2.01
3,COCc1nc2cc(NCc3ccncc3)ccc2o1,-3.3
4,CC(=O)NCC(=O)N1Cc2cc(C#N)ccc2C1c1cnco1 (configuration not stated),1.06
5,O=C(CCc1cccc(Cl)c1Cl)N1CCOCC1c1ncon1 (configuration not stated),-2.33
6,CC[C@@H](CO)NC(=O)c1coc(COc2ccc3sc(C)nc3c2)n1,4.67
7,O=C(CC(F)(F)F)NC(c1ccc(Cl)cc1)c1ncon1 (configuration not stated),2.14
8,CC(=O)NCC1CCN(C(=O)NCCc2ccc(Cl)s2)CC1,-6.19
9,CCS(=O)(=O)N1Cc2[nH]nc(COCc3cccnc3)c2C1,11.9
10,CC(=O)NCC(=O)N1CCn2cc(CN3CCN(C)CC3)nc2C1,-12.4
11,CCCNC(=O)C1CCCN(c2ccc3nncn3n2)C1 (configuration not stated),10.7
12,COc1ccc(CN2CCc3ncnc(C4CCOC4)c3CC2)cc1 (configuration not stated),-9.25
13,CS(=O)(=O)c1ccc(OCCCN2CCc3cncnc3C2)cc1,-15.3
14,OCc1ccc(-c2nccn2CCc2nc3c(s2)CCCC3)o1,4.71
15,CCC(C)c1ccc(NC(=O)C2CCN(C(=O)COC)CC2)cc1 (configuration not stated),-3.16
16,COCC(=O)NCc1cc(=O)n2c(n1)CN(Cc1ccsc1)CCC2,0.281
17,Cc1ccnc(C2CCN(C(=O)CCn3ncc4ccccc43)C2)n1 (configuration not stated),-22.3
18,CCc1nccn1C1CCCN(C(=O)CCOCC(F)(F)F)C1 (configuration not stated),-9.39
19,CS(=O)(=O)N1CC2(CCN(C3CCCCC3)C2)Cc2ccccc21 (configuration not stated),3.38
20,COCCCNC(=O)CN(C)C(C)c1nc(C)no1 (configuration not stated),8.8
21,CC(C)C(=O)NCCNC(=O)C12CCC(=O)N1c1cc(Cl)ccc1S2 (configuration not stated),15.3
22,C=C/C=c1\c(=C/C)oc2c(NCc3ccccc3)ncnc12,21.3
23,CC[C@@H](C)[C@@H](N)C(=O)Nc1cccc(-c2cnc(N)nc2)c1,0.942

row,Compound,cytotoxicity at 10 µM [%]
1,CC(=O)N1CC[C@H](c2nnc(Cc3c[nH]c4ccccc34)o2)C1,8.12
2,N#Cc1cccc(CS(=O)(=O)NCC(O)Cc2ccccc2)c1 (configuration not stated),2.99
3,COc1ccccc1CC1CCN(C(=O)CCN2CCOC2=O)CC1,3.76
4,CCC(C)(NCC(=O)Nc1nc(C)cs1)c1nc(C)cs1 (configuration not stated),16.4
5,COc1ccc(NC(=O)NCCCn2nc3ccccn3c2=O)cc1,-13.3
6,CCNc1cc2c(nn1)CCN(C(=O)CCc1c(C)noc1Cl)C2,-3.25
7,NCC1[C@H]2CN(Cc3cccc(Cl)c3)C[C@@H]12 (some centres not stated),-9.17
8,CCOc1ccc(Cl)cc1CCNC(=O)N1CCCC(CO)C1 (configuration not stated),5.46
9,Cc1cc2n(n1)CCN(c1nc(N(C)C)nc3c1CCNC3)C2,0.94
10,O=C(CCc1ccc(OC(F)(F)F)cc1)N1CCCS1(=O)=O,3.42
11,Cn1cc(N2CCCC(Nc3ccc4c(c3)NC(=O)CC4)C2=O)cn1 (configuration not stated),-1.61
12,C=Cn1cc(CN2CCN(CC3(c4ccccc4)CC3)CC2)c(C)n1,1.78
13,CC1N(c2cnn(C)c2)C(=O)COC12CCN(CC1CC1)CC2 (configuration not stated),3.68
14,COC(=O)CC1CCCCN1CC(=O)Nc1ccc(F)cc1Cl (configuration not stated),14
15,COc1ccc(F)c(-c2nccn2CCN2CCCC2)c1,-11.8
16,O=C(c1nn(-c2ccccc2F)cc1O)N1CCCCC1,3.36
17,COCCNc1ncc(-c2cc(C)no2)c(-c2ccco2)n1,13.4
18,COCCNc1ccc(-c2noc([C@@H]3CCCN3)n2)cn1,-1.57
19,C=C(C)COc1ccccc1C(=O)NCc1nc(C)cc(=O)[nH]1,-3.7
20,COc1ccc(NC(=O)CNc2cccc3c2CCCC3)c(OC)c1,16.5
